Assay results as given in ChEMBL document CHEMBL2169874, “Design, synthesis, and pharmacological evaluation of novel hybrid compounds to treat sickle cell disease symptoms. part II: furoxan derivatives” (J Med Chem, 2012).
Activity calls are given as the source filed them. No cut-off for these calls is given here.

Key:
[1] = Induction of nitrite release at 10^-4 M after 1 hr by Griess method in presence of L-cysteine; assay type: physicochemical; details: 100 µM
Mus musculus [2] = assay: Antinociceptive activity in Swiss albino mouse assessed as inhibition of acetic-acid induced abdominal constriction at 100 umol/kg, po administered 1 hr prior to acetic-acid challenge measured after 10 mins relative to vehicle-treated control; assay type: functional; details: Abdomen
Summary of the method: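 Mice dosed orally at 100 μmol/kg as a suspension in 5% arabic gum in saline. 0.6% acetic acid (0.1 mL/10 g) given ip 1 h later. Starting 10 min after injection, constrictions per animal counted for 20 min. Vehicle controls received an equal volume. Expressed as % inhibition vs vehicle group; mean ± SEM, 10 animals per group; Student's t test.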

Mus musculus [3] = assay: Mutagenicity in Swiss mouse assessed as micronucleated reticulocytes in peripheral blood at 100 mg/kg, po after 30 hrs by micronucleus test; assay type: toxicity, organism-based; design: dose 100 mg/kg, route oral; details: in vivo
Summary of the method: (§1)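 Swiss mice of both sexes (25−30 g), 10 per group, gavaged at 25, 50 or 100 mg/kg. Negative control: 1% CMC/0.2% Tween by gavage; positive control: cyclophosphamide 50 mg/kg ip. Blood collected 30 h later, slides prestained with acridine orange. 1000 reticulocytes scored per animal for micronucleated cells; mean with SD.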

K562 [4] = assay: Upregulation of gamma-globin mRNA expression in human K562 cells at 5 uM after 24 to 96 hrs by qRT-PCR analysis relative to control; assay type: functional, cell-based
Summary of the method: (§2)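 K562 cells in DMEM with 10% FBS, penicillin/streptomycin, 37 °C, 5% CO2, seeded at 1 × 10^7 cells/100 mL. Treated at 5−100 μM for 24, 48, 72 or 96 h. γ-globin mRNA by SYBR Green qRT-PCR, normalized to β-actin and GAPDH, vs vehicle control (DMSO, or water for HU). Mean ± SEM, n = 5; ANOVA with Dunnett's test.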

Mus musculus [5] = assay: Mutagenicity in Swiss mouse assessed as micronucleated reticulocytes in peripheral blood at 25 mg/kg, po after 30 hrs by micronucleus test; assay type: toxicity, organism-based; design: dose 25 mg/kg, route oral; details: in vivo; summary of the method: as §1
Mus musculus [6] = assay: Mutagenicity in Swiss mouse assessed as micronucleated reticulocytes in peripheral blood at 50 mg/kg, po after 30 hrs by micronucleus test; assay type: toxicity, organism-based; design: dose 50 mg/kg, route oral; details: in vivo; summary of the method: as §1
K562 [7] = assay: Upregulation of gamma-globin mRNA expression in human K562 cells at 100 uM after 96 hrs by qRT-PCR analysis relative to control; assay type: functional; summary of the method: as §2
K562 [8] = assay: Upregulation of gamma-globin mRNA expression in human K562 cells at 5 uM after 96 hrs by qRT-PCR analysis relative to control; assay type: functional; summary of the method: as §2
K562 [9] = assay: Upregulation of beta-soluble guanilate cyclase mRNA expression in human K562 cells at 5 and 30 uM from 24 to 96 hrs by qRT-PCR analysis relative to control; assay type: functional, cell-based
Summary of the method: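 K562 cells in DMEM with 10% FBS, penicillin/streptomycin, 37 °C, 5% CO2, seeded at 1 × 10^7 cells/100 mL. Treated at 5 or 30 μM for 24, 48, 72, 96 h. β-sGC mRNA by SYBR Green qRT-PCR, normalized to β-actin and GAPDH, vs DMSO control. Mean ± SEM, n = 5; Mann−Whitney test.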

K562 [10] = assay: Upregulation of gamma-globin mRNA expression in human K562 cells at 5 uM after 24 hrs by qRT-PCR analysis relative to control; assay type: functional, cell-based; summary of the method: as §2

SMILES	Activity [1] [%]	inhibition (Mus musculus [2])	also measured
O=C(OCc1c(-c2ccccc2)no[n+]1[O-])c1cc(N2C(=O)c3ccccc3C2=O)ccc1O	10.6	inactive	
NC(=O)NO [HYDROXYUREA]		inactive	Activity (Mus musculus [3]): 33.7; Activity (K562 [4]): inactive; Activity (Mus musculus [5]): 9.9; Activity (Mus musculus [6]): 15; fold change (FC) (K562 [7]): 1.77
O=C(OCc1c(-c2ccccc2)no[n+]1[O-])c1cccc(N2C(=O)c3ccccc3C2=O)c1	13.2	inactive	
O=C1c2ccccc2C(=O)N1CCOc1c(S(=O)(=O)c2ccccc2)no[n+]1[O-]	9.5		fold change (FC) (K562 [8]): 2.8; Activity (Mus musculus [3]): 6.7; Activity (Mus musculus [5]): 4; Activity (K562 [9]): inactive; Activity (Mus musculus [6]): 5.5; Activity (K562 [10]): Active; inhibition in vivo at 100 µmol/kg (Mus musculus [2]): 43%
O=C(OCc1c(-c2ccccc2)no[n+]1[O-])c1ccccc1N1C(=O)c2ccccc2C1=O	9.7	inactive	
O=C1c2ccccc2C(=O)N1Cc1c(-c2ccccc2)no[n+]1[O-]	14.8	inactive	
O=[N+]([O-])O[C@H]1CO[C@H]2[C@@H]1OC[C@H]2O[N+](=O)[O-] [ISOSORBIDE DINITRATE]	11.6		
O=C1c2ccccc2C(=O)N1c1ccc(S(=O)(=O)NCCOc2no[n+]([O-])c2S(=O)(=O)c2ccccc2)cc1	28.1		inhibition in vivo at 100 µmol/kg (Mus musculus [2]): 36%
Cc1c(N(C)CS(=O)(=O)O)c(=O)n(-c2ccccc2)n1C		Active	
O=C(NCCOc1no[n+]([O-])c1S(=O)(=O)c1ccccc1)c1ccc(N2C(=O)c3ccccc3C2=O)cc1	28.2	inactive	
